In ChEMBL document CHEMBL1177836, “New quinoxaline 1, 4-di-N-oxides: anticancer and hypoxia-selective therapeutic agents” (Eur J Med Chem, 2010):
≈ marks a conversion by molar mass, not a printed value.

Assays:
[1] = system: HepG2; assay: Growth inhibition of human HepG2 cells after 48 hrs by SRB assay; format: functional, cell-based; details: HepG2, 48 h
Summary of the method: (§1)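 Cells plated at 10⁴ per well and allowed 24 h to attach. Compounds dissolved in DMSO were added at 0.1, 2.5, 5 and 10 µg/ml and incubated 48 h at 37 °C under 5% CO₂. Cells were then fixed, washed and stained with sulforhodamine B, and colour intensity was read on an ELISA reader.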

[2] = system: U-251; assay: Growth inhibition of human U251 cells after 48 hrs by SRB assay; format: functional, cell-based; details: U-251, 48 h; summary of the method: as §1
[3] = Cytotoxicity against mouse EAC cells in aerobic condition by trypan blue exclusion assay; format: functional, cell-based; details: Ehrlich
Summary of the method: (§2)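 EAC cells aspirated from ascitic fluid of pre-inoculated female Swiss albino mice, suspended at 2.5×10⁶ cells/ml. Compounds freshly diluted in DMSO, 0.1 ml added per tube. Parallel aerobic and anaerobic tube sets; anaerobic tubes gassed with N₂ throughout. Incubation 2 h, then centrifugation. Trypan blue exclusion with haemocytometer counts; % viability = unstained cells/total cells × 100. DMSO-only negative control.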

[4] = Cytotoxicity against mouse EAC cells in hypoxic condition by trypan blue exclusion assay; format: functional, cell-based; details: Ehrlich
Summary of the method: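 EAC suspension (2.5×10⁶ cells/ml, from ascitic fluid of pre-inoculated female Swiss albino mice) exposed 2 h to DMSO-dissolved compounds over 1–100 µg/ml, in air or under continuous N₂. Viability by trypan blue exclusion, haemocytometer counts. IC50 taken as the concentration causing 50% mortality in net cell numbers.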

[5] = Cytotoxicity against mouse EAC cells in aerobic condition assessed as cell viability at 100 ug/ml after 2 hrs by trypan blue exclusion assay; format: functional; details: Ehrlich, read-out: Activity; summary of the method: as §2
[6] = Cytotoxicity against mouse EAC cells in hypoxic condition assessed as cell viability at 100 ug/ml after 2 hrs by trypan blue exclusion assay; format: functional; details: Ehrlich, read-out: Activity; summary of the method: as §2
[7] = Cytotoxicity against mouse EAC cells in aerobic condition assessed as cell viability at 50 ug/ml after 2 hrs by trypan blue exclusion assay; format: functional; details: Ehrlich, read-out: Activity; summary of the method: as §2
[8] = Cytotoxicity against mouse EAC cells in hypoxic condition assessed as cell viability at 50 ug/ml after 2 hrs by trypan blue exclusion assay; format: functional; details: Ehrlich, read-out: Activity; summary of the method: as §2
[9] = Cytotoxicity against mouse EAC cells in aerobic condition assessed as cell viability at 25 ug/ml after 2 hrs by trypan blue exclusion assay; format: functional; details: Ehrlich, read-out: Activity; summary of the method: as §2
[10] = Cytotoxicity against mouse EAC cells in hypoxic condition assessed as cell viability at 25 ug/ml after 2 hrs by trypan blue exclusion assay; format: functional; details: Ehrlich, read-out: Activity; summary of the method: as §2
[11] = Cytotoxicity against mouse EAC cells in aerobic condition assessed as cell viability at 10 ug/ml after 2 hrs by trypan blue exclusion assay; format: functional; details: Ehrlich, read-out: Activity; summary of the method: as §2
[12] = Cytotoxicity against mouse EAC cells in hypoxic condition assessed as cell viability at 10 ug/ml after 2 hrs by trypan blue exclusion assay; format: functional; details: Ehrlich, read-out: Activity; summary of the method: as §2
[13] = Cytotoxicity against mouse EAC cells in aerobic condition assessed as cell viability at 5 ug/ml after 2 hrs by trypan blue exclusion assay; format: functional; details: Ehrlich, read-out: Activity; summary of the method: as §2
[14] = Cytotoxicity against mouse EAC cells in hypoxic condition assessed as cell viability at 5 ug/ml after 2 hrs by trypan blue exclusion assay; format: functional; details: Ehrlich, read-out: Activity; summary of the method: as §2
[15] = Cytotoxicity against mouse EAC cells in aerobic condition assessed as cell viability at 1 ug/ml after 2 hrs by trypan blue exclusion assay; format: functional; details: Ehrlich, read-out: Activity; summary of the method: as §2
[16] = Cytotoxicity against mouse EAC cells in hypoxic condition assessed as cell viability at 1 ug/ml after 2 hrs by trypan blue exclusion assay; format: functional; details: Ehrlich, read-out: Activity; summary of the method: as §2
[17] = Ratio of IC50 for mouse EAC cells in aerobic condition to IC50 for mouse EAC cells in hypoxic condition
[18] = system: Ehrlich; assay: Cytotoxicity against mouse EAC cells in hypoxic condition assessed as concentration required for 1% cell survival

Structure (SMILES)	IC50 [1] [mg/L]	IC50 [2] [mg/L]	IC50 [3] [mg/L]	IC50 [4] [mg/L]	viability at 100 µg/mL [5] [%]	viability at 100 µg/mL [6] [%]	viability at 50 µg/mL [7] [%]	viability at 50 µg/mL [8] [%]	viability at 25 µg/mL [9] [%]	viability at 25 µg/mL [10] [%]	viability at 10 µg/mL [11] [%]	viability at 10 µg/mL [12] [%]	viability at 5 µg/mL [13] [%]	viability at 5 µg/mL [14] [%]	viability at 1 µg/mL [15] [%]	viability at 1 µg/mL [16] [%]	HCR (IC50 air/IC50 hypoxia ratio) [17]	Potency [18] [mg/L]
CCOc1ccc(NCc2nc3cc(OC)ccc3[n+]([O-])c2-c2ccccc2)cc1	4.95 (≈ 12.3 µM)	> 10	> 100	> 100	85	80.7	93.3	87	97.6	95	96.3	98	98.6	99	100	100	> 1	> 100
Cc1c(NC(=O)OC(C)C)[n+]([O-])c2cc(Cl)ccc2[n+]1[O-]	> 10	> 10	–	–	92	90.6	96.4	96.3	97	96	98.3	97.3	98.8	98.3	100	100	–	–
N#Cc1c(N)[n+]([O-])c2ccc(Cl)cc2[n+]1[O-]	–	–	> 100	13.5 (≈ 57.1 µM)	94	5	94.3	43.5	95	65.1	97.3	71.3	98.8	87.8	100	94	> 7.4	> 100
COc1ccc2c(c1)[n+]([O-])c(NC(=O)OC(C)C)c(C)[n+]2[O-]	6 (≈ 19.5 µM)	> 10	> 100	> 100	87.7	63.2	92.6	76.2	97	82.3	99	90.4	99	91.9	100	94.8	> 1	> 100
CCOc1ccc(/N=C/c2c(-c3ccccc3)[n+]([O-])c3ccc(OC)cc3[n+]2[O-])cc1	0.77 (≈ 1.85 µM)	> 10	> 100	70 (≈ 168 µM)	84.1	30.5	91.1	64.9	92.3	84.4	95.4	92.9	99	97	99.3	99.3	> 1.4	> 100
CNc1c(C#N)[n+]([O-])c2cc(Cl)ccc2[n+]1[O-]	4.75 (≈ 19 µM)	> 10	> 100	> 100	89	72	82.7	81.4	94	90.6	96.7	92.7	96	96	100	99.5	> 1	> 100
COc1ccc2c(c1)[n+]([O-])c(C(=O)N=[N+]=[N-])c(C)[n+]2[O-]	3.61 (≈ 13.1 µM)	> 10	> 100	12.5 (≈ 45.4 µM)	56	1.3	77.9	6.2	80.7	11.3	83.9	58.3	99	81.1	94.5	94.5	> 8	90 (≈ 327 µM)
COc1ccc(NC(=O)Nc2c(C)[n+]([O-])c3ccc(Cl)cc3[n+]2[O-])cc1	0.5 (≈ 1.33 µM)	> 10	100 (≈ 267 µM)	10 (≈ 26.7 µM)	54.6	5.3	73.3	10.3	79.2	24.2	83	50.2	98	73.3	99.6	86.7	10	> 100
Nc1n[n+]([O-])c2ccccc2[n+]1[O-] [TIRAPAZAMINE]	56.6 (≈ 318 µM)	71.2 (≈ 400 µM)	–	–	–	–	–	–	–	–	–	–	–	–	–	–	–	–
COc1ccc(NC(=O)Nc2c(C)[n+]([O-])c3ccc(OC)cc3[n+]2[O-])cc1	6 (≈ 16.2 µM)	> 10	–	–	–	–	–	–	–	–	–	–	–	–	–	–	–	–
Cc1c(C(=O)N=[N+]=[N-])[n+]([O-])c2cc(Cl)ccc2[n+]1[O-]	–	–	> 100	> 100	81.8	59.1	91.2	70.3	98	84.2	98	88.3	98	92.6	100	99.3	> 1	> 100
CC(=O)N(C(C)=O)c1c(C#N)[n+]([O-])c2cc(Cl)ccc2[n+]1[O-]	5.69 (≈ 17.7 µM)	> 10	> 100	2.5 (≈ 7.8 µM)	77.7	0	78.9	1.3	80.7	3	83.9	12.6	99	30.3	99.6	75.4	> 40	22 (≈ 68.6 µM)
